Screening data (PubChem)
HSF1 inhib: HSF1 inhibition. activity change, negative = inhibition, % at 7.5 µM (by protocol). 300,000 compounds, 0.77% hits. NIH3T3-HGL HSE-luciferase, MG132-induced, luminescence 8 h; active compounds read low;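 active means more than half of replicate wells show activity change below -50%, luminescence cut by over half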;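 further: luciferase reports HSF-1 transcriptional activity via heat shock element; 0% = median of DMSO wells and -100% = zero luminescence signal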
DNA FID counter: displaces DNA intercalator in HCV helicase counter-screen; DNA fluorescent intercalator displacement, fluorescence; inhibition, % at 7.9 µM; 290,000 compounds, 0.17% hits; AID 1845; in the data active means inhibition above about 37%;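 further: 0% = vehicle and 100% = reference compound; higher means more ethidium bromide displaced from hairpin DNA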
core dimer inh: blocks dimerization of HCV core protein. AID 1899. TR-FRET GST/Flag-core106 dimerization, 1536-well. inhibition, % at 5 µM. 300,000 compounds, 0.33% hits;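 active means inhibition above the mean of all tested compounds plus 3 SD, set per screening campaign, cut at about 45% in these data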
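System: GST-tagged and Flag-tagged HCV core protein residues 1-106 / Input: core106 proteins, GST 13.5 nM and Flag 17 nM / Buffer or medium: KF-containing HEPES buffer, pH 7.45, DTT, CHAPS, BSA / Probe or stimulus: Eu-anti-GST and XL665-anti-Flag labelled anti-tag antibodies / Schedule: 4 h, 22.5 °C incubation / Technique: TR-FRET 671 and 617 nm emission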
HSP90 refold inh: HSP90 refolding inhibition in rabbit reticulocyte lysate | luciferase refolding luminescence, 3 h | inhibition, % at 5.6 µM | 290,000 compounds, 0.91% hits;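 active means inhibition above the screen-wide mean plus 3 SD, computed separately per campaign, cut at about 16% in these data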;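 further: 0% = DMSO wells and 100% = 60 µM geldanamycin wells; inhibitors lower the luminescence because luciferase stays unfolded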
HSF1 activator: increases HSF-1 driven luciferase reporter signal; activation, % at 9 µM; NIH3T3-HGL HSF-1 luciferase reporter, MG132, 8 h; 100% = twice DMSO control signal; 300,000 compounds, 1.7% hits;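 active means mean replicate activation of at least 50% with a set share of replicates each reaching 50%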;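 further: 0% = median of the neutral control wells and 100% = twice that signal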
NS3 helicase inh: HCV NS3 helicase inhibition; 290,000 compounds, 0.56% hits; inhibition, % at 10.9 µM; NS3 helicase DNA unwinding, Cy5 molecular beacon fluorescence;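 active means inhibition above the mean of all tested compounds plus 3 SD, set per campaign, cut at about 35% in these data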;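 further: 0% = DMSO wells and 100% = thioflavine S control wells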
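test system = hepatitis C virus NS3 helicase domain fragment enzyme | reagent = annealed dual-labelled DNA beacon duplex, ATP-started | times = 1 h at 25 °C | detection = Cy5 fluorescence, 0 and 60 min reads | read-out basis = percent inhibition from t60/t0 fluorescence ratio | control set = DMSO and thioflavine S | replication = one well per compound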
* hit, by the source's call; ? = inconclusive; nt = no result shown. Sampled rows, rich in hits. Any-hit rate of the full collection: about 3.9%.

SMILES | HSF1 inhib | DNA FID counter | core dimer inh | HSP90 refold inh | HSF1 activator | NS3 helicase inh
CSc1ccccc1C(=O)Nc1cc(C)ccc1C | 21.1 | -1.1 | 7.4 | -1.1 | 58.0* | -14.2
COC(=O)c1ccc(OC(=O)CCN2c3ccccc3Sc3ccccc32)cc1 | 13.9 | -13.7 | -3.0 | 5.6 | 26.9 | 22.5
COc1ccc(-n2nc(C(=O)NCC(=O)N3CCOCC3)c3ccccc3c2=O)cc1Cl | 13.1 | -22.4 | -1.6 | -0.3 | 56.2* | -0.5
C/C(=N/NC(=O)c1cc2ccccc2cc1O)c1ccco1 | 95.2 | -10.1 | -18.9 | 1.6 | 92.7* | 25.8
Cc1ccsc1/C=N/N=C/c1sccc1C | -7.5 | -9.0 | -4.0 | 14.0 | 3.8 | -6.3
Clc1nc(-c2cccnc2)nc2scc(-c3ccccc3)c12 | 58.0 | -6.6 | 4.8 | 2.9 | 71.8* | 7.6
CCc1ccc(NC(=O)C2C3CCC(O3)C2C(=O)O)cc1 (centres undefined) | -70.0* | 3.9 | -9.4 | -4.0 | -74.1 | 2.2
CCOC(=O)c1sc(NC(=O)c2ccc(C)s2)cc1C | 49.3 | 0.9 | 30.4 | 2.9 | 68.7* | -8.0
COc1ccccc1Cn1c(=S)[nH]c2cc(C(=O)N3CCN(c4ccccc4OC)CC3)ccc2c1=O | -3.9 | -5.2 | 5.0 | -0.7 | 0.5 | -3.3
Brc1ccc(-c2nnc(-c3ccco3)o2)cc1 | 43.3 | -3.3 | 8.1 | -2.7 | 62.7* | -3.5
CC(C)(C)OC(=O)CNC(=O)c1[nH]cnc1C(=O)Nc1ccc(Cl)cc1 | 8.0 | nt | -4.0 | nt | -3.4 | nt
Cc1c(Cl)cccc1-n1c(SCC(=O)N2CCC(C(=O)O)CC2)nnc1-c1ccncc1 | -6.8 | -59.5 | -0.1 | 1.4 | -9.1 | -1.0
CC1=NNC(=O)C1Cc1ccccc1C (centres undefined) | -1.6 | -1.9 | -7.2 | 0.5 | -9.0 | -3.5
O=C(N/N=C/c1cn(-c2ccccc2)nc1-c1cc2ccccc2o1)c1c[nH]c2ccccc12 | 6.2 | -1.4 | 33.6 | 2.4 | 25.0 | -7.8
CCOC(=O)/C=C/C(=O)Nc1ccc(Oc2ccccc2)cc1 | 6.1 | -8.0 | 4.2 | -4.0 | -1.4 | -5.3
COc1ccc(NC(=O)Nc2sc(NS(=O)(=O)c3ccccc3)nc2C)cc1 | -9.1 | 2.6 | -4.5 | -3.6 | -8.7 | 11.2
CC(C)CCN(C(=O)CNC(=O)c1ccco1)C(C(=O)NC1CCCCC1)c1ccco1 (centres undefined) | -1.6 | -35.1 | 0.6 | 4.1 | -12.5 | 3.7
NS(=O)(=O)c1ccc(CCNc2ccccc2[N+](=O)[O-])cc1 | -4.4 | -1.9 | -45.2 | -2.6 | 5.5 | 1.4
CCOc1ncccc1C(=O)OCc1cc(=O)oc2c(C)c(C)ccc12 | -1.6 | -20.0 | nt | -4.4 | 7.1 | 7.2
CCc1ccc(C(=O)Cc2cc3cccc(OC)c3oc2=O)cc1 | 35.7 | -19.5 | 19.3 | -8.0 | 79.8* | 3.4
O=C(/C=C/Nc1ccccc1F)c1cccs1 | 19.6 | -3.1 | 2.3 | -4.5 | ? | 2.1
CC(=O)Nc1ccc(NC2=CC(=O)c3ccccc3C2=O)cc1 | 31.9 | -4.6 | -56.9 | 10.0 | 76.9* | 10.6
CCC(C)NC(=O)C1CCN(S(=O)(=O)N2CCCC2)CC1 (centres undefined) | -2.3 | -0.1 | 1.3 | -2.3 | 14.3 | 1.9
Nc1cc[n+](CC(=O)Nc2ccccc2)cc1 | 26.5 | 0.3 | 3.2 | 0.1 | 56.5* | -13.8
O=C(Cn1nnc(-c2cccc(C(F)(F)F)c2)n1)NC1CCCC1 | 1.1 | 4.0 | 0.7 | -3.2 | -10.1 | 2.0
O=C1c2ccccc2C(=O)N1CCOc1ccccc1Br | 44.4 | -19.7 | 10.6 | -0.9 | 98.6* | -14.7
CCSc1nnc(NC(=O)C(Cc2ccccc2)n2cccc2)s1 (centres undefined) | -74.8* | -4.5 | 3.3 | -1.6 | -79.1 | 2.4
CCOC(=O)C1CCN(c2c(Nc3ccc4c(c3)OCCO4)c(=O)c2=O)CC1 | -53.6* | -12.3 | 1.4 | 11.7 | -57.6 | -4.7
Cc1ccccc1C1c2[nH]c3ccccc3c2C[C@H]2C(=O)N(c3ccccc3C(=O)NCCCN3CCOCC3)C(=O)N12 (some centres undefined) | -8.7 | 12.0 | -1.0 | -3.7 | -7.7 | -115.8
